Source: PubChem
OX1R antag-1: antagonists of human orexin 1 receptor; O43613; CHO/OX1R cells, Fluo-8 calcium fluorescence, orexin A; inhibition, % at 5 µM; 330,000 compounds, 0.43% hits; AID 434989;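 active means inhibition above its plate's threshold, mean inhibition of all tested compounds on the plate plus 3 SD, cut at about 37% in these data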;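 further: 0% = orexin A challenge wells and 100% = SB-334867-A antagonist wells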
Target sequence (O43613 whole entry, looked up): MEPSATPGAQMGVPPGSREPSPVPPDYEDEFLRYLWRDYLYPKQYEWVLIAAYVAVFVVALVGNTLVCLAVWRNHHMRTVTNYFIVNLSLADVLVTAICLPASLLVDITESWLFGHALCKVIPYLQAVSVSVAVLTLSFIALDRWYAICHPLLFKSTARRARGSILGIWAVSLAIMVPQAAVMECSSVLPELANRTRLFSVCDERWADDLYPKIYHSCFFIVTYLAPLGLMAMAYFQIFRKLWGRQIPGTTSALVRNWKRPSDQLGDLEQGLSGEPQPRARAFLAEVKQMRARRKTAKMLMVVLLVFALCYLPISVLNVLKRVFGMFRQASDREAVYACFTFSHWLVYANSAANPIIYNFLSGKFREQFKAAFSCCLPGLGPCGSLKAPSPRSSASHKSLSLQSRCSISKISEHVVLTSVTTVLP
GalR3 antag: antagonists of human GalR3. O60755. HEK293 GalR3-CNG cAMP membrane potential fluorescence; galR3 body fused to GalR1 C-terminus. inhibition, % at 3 µM. 360,000 compounds, 0.44% hits;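 active means inhibition above the screen-wide average plus 3 SD, cut at about 13% in these data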;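 further: forskolin and galanin both at EC90 stimulate the cells; cAMP rise reported by CNG channel membrane potential dye signal; 0% = forskolin plus galanin with DMSO and 100% = forskolin alone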
TAAR1 ag: agonists of human TAAR1; CHO RD-HGA16 TAAR1, Fluo-8 calcium fluorescence; vehicle wells 0%, saturating PEA agonist 100%; activation, % at 3 µM; 360,000 compounds, 0.99% hits;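 active means activation above the mean activation of all test compounds in the run plus 3 SD, cut at about 38% in these data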
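System: CHO-derived RD-HGA16 cells with stable Gα16 and human TAAR1 / Times: 17-24 h plating, Fluo-8 75 min 37 °C, 30 min RT / Technique: calcium-sensitive Fluo-8 signal, excitation 470-495, emission 515-575 nm / Measure: % activation relative to PEA EC100 response / Benchmarks: DMSO and PEA EC100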
OX1R antag-2: blocks the human orexin 1 receptor | inhibition, % at 6.6 µM | O43613 | AID 485270 | 330,000 compounds, 1.8% hits | OX1R-expressing cells, FRET antagonist read-out; in the data active means inhibition mostly above about 38%, no sharp cut-off; inactive means mostly below about 40%;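 further: 0% = agonist challenge alone and 100% = reference antagonist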
TAAR1 antag: human TAAR1 antagonism; Q96RJ0; CHO RD-HGA16 TAAR1, Fluo-8 calcium fluorescence, antagonist; inhibition, % at 3 µM; 360,000 compounds, 1.5% hits;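 active means inhibition above a per-plate cutoff, the mean inhibition of test compounds on that plate plus 3 SD, cut at about 49% in these data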;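 further: 0% = DMSO plus EC80 beta-PEA response and 100% = DMSO alone without agonist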
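test system = CHO RD-HGA16 cells bearing hTAAR1 | replication = singlicate | controls = DMSO-only wells and EC80 β-PEA-stimulated wells | reagent = EC80 β-phenethylamine stimulus | read-out basis = percent inhibition of PEA-evoked calcium signal, max/basal emission ratio | schedule = seeding 17-24 h prior, 75-min 37 °C, 30-min RT dye loading | signal = kinetic Fluo-8 calcium fluorescence measurement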
CHO parental Ca: counter-screen for OX1R antagonists: effect in parental CHO cells. parental CHO-K1, ATP-induced calcium, Fluo-8 fluorescence. inhibition, % at 5.6 µM. 330,000 compounds, 0.63% hits. AID 463079;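 active means inhibition above that plate's mean sample inhibition plus 3 SD, cut at about 26% in these data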;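 further: 0% = ATP-challenged DMSO wells and 100% = DMSO wells without ATP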
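Assay system – parental CHO cells · Reagent – ATP stimulus · Detection – intracellular calcium via Fluo-8 no-wash fluorescent dye · Evaluation – percent inhibition of ATP-evoked calcium rise, normalized to controls · Controls – ATP wells versus no-ATP DMSO wells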
Active calls of the source: *; · = no result shown. Sampled rows, rich in hits. Any-hit rate of the full collection: about 4.2%.

SMILES	OX1R antag-1	GalR3 antag	TAAR1 ag	OX1R antag-2	TAAR1 antag	CHO parental Ca
Fc1ccc2[nH]c3c(NCc4ccccc4)ncnc3c2c1	3	-11	13	59*	16	70*
CCOC(=O)c1ccc(NC(=O)c2nc[nH]c2C(=O)NCCCCCNC(=O)OC(C)(C)C)cc1	-39	-5	14	10	56*	-9
Cc1cccc(Cc2c(C)[nH]c(=O)c(C#N)c2C)c1	-13	-1	4	-2	-19	-13
COc1ccccc1/C=C/c1onc(C)c1S(=O)(=O)N1CCC(C(=O)NC(C)C)CC1	-10	0	10	8	-29	-5
Cc1[nH]c2ccccc2c1SCCNC(=O)c1ccc(Br)o1	24	0	3	66*	27	-25
CCOP(=O)(OCC)C(Nc1ccccc1)c1ccco1 (configuration not stated)	-31	1	4	15	-5	0
O=C(O)c1cc(NC(=O)c2ccc([N+](=O)[O-])cc2)cc(NC(=O)c2ccc([N+](=O)[O-])cc2)c1	-3	-9	-1	15	-2	3
O=C(NC(Nc1nc2ccc([N+](=O)[O-])cc2s1)(C(F)(F)F)C(F)(F)F)c1ccccc1Cl	25	7	7	90*	55*	33*
CCCNC(=O)c1ccccc1NC(=O)COc1cccc2c1OC(C)(C)C2	-18	-2	8	28	50*	-31
CCn1c2ccccc2c2cc(NC(=O)CSc3nnc(-c4ccc(OC)c(OC)c4)n3N)ccc21	9	-5	16	74*	3	-32
COCCCNC(=O)/C(C#N)=C1\N=C(NC(=O)c2cccs2)c2ccccc21	-17	-3	10	47*	27	-4
CCC1(c2ccc(F)cc2)NC(=O)N(CC(=O)N2c3ccccc3NC(=O)CC2C)C1=O (configuration not stated)	-8	-4	-1	1	9	-6
NNc1nc(-c2ccccc2)c2cc(Cl)ccc2n1	-30	2	-1	19	18	-28
COC(=O)c1ccccc1-c1ccc(/C=N/NC(=O)c2cc3ccccc3o2)o1	-22	-12	10	36	55*	-15
CCc1nnc(NC(=O)c2cc3ccccc3oc2=O)s1	-13	-3	4	77*	-10	-5
CCc1cc(C(=O)c2ccc(OC)cc2)c(NC(=O)CCC(=O)O)s1	-15	3	16	19	-5	-7
CCN1CCN(S(=O)(=O)c2ccc(C(=O)Nc3ccccc3)cc2)CC1	-2	0	2	26	1	-2
Cc1ccccc1OCC(=O)N1CCCc2ccccc21	-3	-5	6	12	-3	-9
Cn1cccc1C(=O)NC(=O)COC(=O)c1ccc(S(C)(=O)=O)c([N+](=O)[O-])c1	23	·	·	33	·	9
Fc1ccc(-n2nnnc2-c2cnc(-c3cccs3)nc2C(F)(F)F)cc1	39	-4	16	83*	79*	51*
O=C(NNC(=O)c1cc2cc(Br)ccc2oc1=O)c1ccc(O)cc1	3	2	38*	20	-17	-3
O=S(=O)(Nc1cccc(-c2cn3c(n2)SCC3)c1)c1cccs1	1	0	0	56*	-1	-3
CC(=O)Nc1cccc(NC(=O)CSc2n[nH]c(-c3ccccc3)n2)c1	11	-4	3	47*	6	-6
COc1ccc(NC(=O)NS(=O)(=O)c2ccc(C)cc2)c(OC)c1	-6	-4	5	15	4	-14
Nc1cccc(Oc2ccc3c(c2)C(=O)N(CCO)C3=O)c1	·	-1	0	·	-4	·
SMILES	OX1R antag-1	GalR3 antag	TAAR1 ag	OX1R antag-2	TAAR1 antag	CHO parental Ca
COCCCNCCCCOc1ccc(OCc2ccccc2)cc1	-26	-8	30	17	16	-8
c1ccc(Cn2ncc3c(N4CCCCC4)ncnc32)cc1	-22	0	-1	18	2	-16
NNC(=S)Nc1c(F)cc(F)cc1Br	-23	-6	0	19	-18	-17
CCc1cccc(NC(=O)c2snc3c(=O)[nH]cnc23)c1	-8	0	4	35	2	-3
CCCCn1c(SCC(=O)Nc2cc(NC(=O)c3ccco3)ccc2C)nc2ccccc2c1=O	-12	-5	17	41*	-5	-11
CCCCNC(=O)C1C2C=CC(C2)C1C(=O)O (configuration not stated)	-4	-7	42*	-21	-5	-4
COc1ccc(CCC(=O)OCC(=O)Nc2sccc2C(N)=O)cc1	55*	-5	11	11	28	33*
COc1ccc(CCNCC(O)COc2cccc(Br)c2)cc1OC (configuration not stated)	-14	-12	16	3	-9	-33
COc1ccc(CCNC(=O)c2cc3c(=O)n4ccccc4nc3n(CCN3CCOCC3)c2=N)cc1	-4	1	7	31	18	-1
CCOc1ccc(N(CC(=O)NCCSCc2ccco2)S(=O)(=O)c2ccc(F)cc2)cc1	-31	-5	-1	4	-7	-20
N#Cc1ccccc1NC(=O)COC(=O)CN1C(=O)C2CCCCC2C1=O (configuration not stated)	-8	-4	3	3	-38	-10
Cc1ccc(Cl)cc1NC(=O)c1cc2ccccc2cc1O	46*	2	5	65	0	58*
Cc1nc2cc(-c3ccc(F)cc3)[nH]n2c(=O)c1C	28	-11	0	46	-7	42*
CC(C)CNC(=S)N1CCN(c2nc(-c3ccc(Cl)cc3)cs2)CC1	-1	-11	-2	34	34	39*
O=C(CSc1n[nH]c(=O)[nH]c1=O)c1cccc([N+](=O)[O-])c1	-8	0	0	48*	5	2
O=C(CCC(=O)Nc1ccc(Br)cc1)N/N=C/c1ccccc1O	-17	-9	38*	11	47	-22
CCN1C(=O)/C(=C/C=C2/SCCN2C)SC1=S	-4	-3	39*	28	7	-7
COc1ccc(OCCCC(=O)OC(C)C(=O)Nc2cccc(C(C)=O)c2)cc1 (configuration not stated)	-7	-2	0	64*	12	17
COc1cccc2sc3cc(C#Cc4ccccn4)ccc3c(=O)c12	25	-6	15	63*	39	-29
COc1cccc(N2C(=O)CC(Nc3ccc(N4CCOCC4)cc3)C2=O)c1 (configuration not stated)	-6	·	·	39*	·	5
